Screens as filed in PubChem BioAssay.
GalR3 antagonist: antagonists of human GalR3 | O60755 | HEK293 GalR3-CNG cAMP membrane potential fluorescence; galR3 body fused to GalR1 C-terminus | inhibition, % at 3 µM | 360,000 tested, 0.44% active | AID 651719;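 active = inhibition above the screen-wide average plus 3 SD, cut at about 13% in these data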;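 also: forskolin and galanin both at EC90 stimulate the cells; cAMP rise reported by CNG channel membrane potential dye signal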
NR2E3 ag-1: agonists of human nuclear receptor NR2E3; GST-NR2E3/biotin-RetCOR TR-FRET, 1536-well; AID 2300; 320,000 tested, 0.12% active; inhibition of corepressor binding, % at 4.78 µM;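 active = percent inhibition above the cutoff of mean plus 3 SD of all tested compounds, set per screening campaign, cut at about 20% in these data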
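system = GST-tagged NR2E3 plus biotinylated RetCOR corepressor | input = 1.35 nM GST-NR2E3 | also added = 7 nM biotin-RetCOR | schedule = 5 h incubation at 4 °C | measured by = TR-FRET with europium anti-GST and streptavidin-D2, 340 nm excitation | read-out = percent loss of FRET ratio relative to control wells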
COUP-TFII inh: inhibitors of human COUP-TFII (NR2F2). HEK293T NGFI-A luciferase reporter, luminescence. inhibition, % at 8.6 µM. P24468. 370,000 tested, 0.7% active;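 active = inhibition above a per-plate cutoff, mean inhibition of test wells between control levels plus 3 SD, cut at about 38% in these data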;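 also: cells cotransfected with COUP-TFII expression vector driving the NGFI-A reporter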
NR2E3 ag-2: human photoreceptor-specific nuclear receptor agonism | CHO-S Gal4-NCOR/VP16-NR2E3 two-hybrid, luciferase | Q9Y5X4 | 360,000 tested, 0.35% active | inhibition of corepressor binding, % at 3.98 µM;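 active = inhibition above the mean of all tested compounds plus 3 SD, cut at about 70% in these data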;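 also: higher means lower luciferase signal from less NR2E3 corepressor binding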
CHT PAM: allosterically activates the human high affinity choline transporter. CHT-expressing cells, membrane potential dye, choline EC20; stronger effect = higher value; LV-AA mutant CHT in HEK293 cells. AID 488977. B-score at 10 µM. 310,000 tested, 0.49% active;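 active = initial fluorescence not abnormally high and integrated response B-score, plate-corrected, over 3 SD above library mean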
Target sequence (Q9GZV3 whole entry, looked up): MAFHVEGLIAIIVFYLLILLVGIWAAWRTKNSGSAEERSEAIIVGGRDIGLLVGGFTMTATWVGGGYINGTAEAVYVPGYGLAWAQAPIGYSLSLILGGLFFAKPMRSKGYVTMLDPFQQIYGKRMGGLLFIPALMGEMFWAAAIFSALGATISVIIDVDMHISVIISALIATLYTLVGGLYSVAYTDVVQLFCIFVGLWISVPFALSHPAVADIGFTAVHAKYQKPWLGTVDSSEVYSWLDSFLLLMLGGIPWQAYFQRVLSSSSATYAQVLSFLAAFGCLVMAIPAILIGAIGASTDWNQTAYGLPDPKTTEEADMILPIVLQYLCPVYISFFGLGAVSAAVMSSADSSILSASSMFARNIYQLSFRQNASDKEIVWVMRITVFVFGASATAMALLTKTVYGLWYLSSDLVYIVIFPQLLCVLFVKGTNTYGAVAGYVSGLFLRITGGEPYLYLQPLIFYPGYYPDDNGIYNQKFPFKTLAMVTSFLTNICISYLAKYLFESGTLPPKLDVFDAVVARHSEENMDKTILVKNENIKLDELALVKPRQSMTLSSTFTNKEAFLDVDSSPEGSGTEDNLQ
CHT block: human CHT choline transport inhibition. Q9GZV3. CHT-expressing cells, membrane potential dye, choline response; stronger effect = lower value. B-score at 10 µM. 310,000 tested, 0.86% active. AID 488975;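 active = B-score over 3 SD under the library average, and starting fluorescence ratio not unusually high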;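 also: choline stimulus applied at its EC90 after an EC20 pre-addition; B-score computed on integrated fluorescence ratio after choline addition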
CHT block conf: human CHT inhibition, confirmatory screen; shares compounds with CHT block; CHT-expressing cells, choline membrane potential dye; LV-to-AA substituted CHT, HEK293 cells; CHT activity remaining % of control (stronger effect = lower value), % at 10 µM; 2,400 tested, 70% active; AID 493221;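 active = choline transporter activity left, mean of duplicates at 10 µM, below buffer-only control mean minus 3 SD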;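 also: depolarization triggered by choline at its EC90 following an EC20 pre-addition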
HEK293 CHT ctr: counter-screen for CHT inhibitors: effect in parental HEK293 cells; shares compounds with CHT block; membrane potential dye, choline response; active = decrease or increase beyond buffer ±3SD; membrane potential ratio readout (active if shifted either direction beyond buffer ±3SD; no single direction) at 10 µM; 2,400 tested, 4% active; AID 493222;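 also: parental cells lack the transporter so any hit is non-specific; ratio is peak minus trough fluorescence over baseline after EC90 choline challenge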
CHT activ conf: confirmation of human choline transporter (CHT) activators. shares compounds with CHT PAM. CHT-expressing cells, membrane potential dye fluorescence (FDSS); % of choline EC20–EC90 response window; HEK293 expressing CHT LV-AA mutant; choline added at its EC20. activation, % at 10 µM. 2,500 tested, 91% active. AID 504833;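 active = primary screen active, with duplicate mean activation above negative control mean plus 3 SD, cut at about 11% in these data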
HEK293 MP dye: CHT activator counter-screen hit in parental HEK293 cells. ratio readout change at 10 µM, hits read low. AID 623908. shares compounds with CHT PAM. 2,500 tested, 62% active. membrane potential dye fluorescence (FDSS); measured after EC20 choline addition;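 active = duplicate-averaged ratio beyond 3 SD from buffer wells, up or down, though filed actives are nearly all decreases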
NR2E3 ag confirm: confirmation of human NR2E3 agonists | CHO-S mammalian two-hybrid NR2E3-NCOR, luciferase luminescence | inhibition, % at 3.98 µM | shares compounds with NR2E3 ag-2 | 2,300 tested, 51% active;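 active = average inhibition above a cutoff equal to the mean inhibition of all tested compounds plus one SD, cut at about 70% in these data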
VP16 counter: reduces GAL4-VP16 reporter signal in NR2E3 counterscreen | 2,300 tested, 29% active | AID 624379 | CHO-S GAL4-VP16 luciferase reporter, luminescence | shares compounds with NR2E3 ag-2 | inhibition, % at 3.98 µM;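 active = mean inhibition above a cutoff equal to the average over all tested compounds plus one standard deviation, cut at about 70% in these data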;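 also: luciferase from a UAS reporter driven by GAL4-VP16 transactivation; higher means less reporter light so more repression of VP16 activity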
Each line names hits and unclear results; the compound was inactive in the other large screens (follow-up assays come after a bar, where shown); ! = not confirmed by another sample. Compounds with a hit are over-represented: about 2.3% of the library has one in this group of screens.

CCOC(=O)[C@]12Cc3cc(OC)ccc3[C@H]1N(C(C)C)C(=O)c1cc(OC)ccc12	none (no result: NR2E3 ag-1, CHT PAM, CHT block)
Cc1ccc(-c2nn(Cc3ccccc3)cc2C(=O)O)cc1	none
CC1=NCCc2c1[nH]c1ccccc21	CHT block -7.79 | CHT block conf 33.5% | HEK293 CHT ctr inactive
Cc1ccc(-c2cc(-c3ccc(C)cc3)[n+](-c3ccccc3)c(-c3ccc(C)cc3)c2)cc1	NR2E3 ag-2 100.5, CHT block -5.52 (no result: GalR3 antagonist, COUP-TFII inh) | CHT block conf 65.6% | HEK293 CHT ctr 3.53 | NR2E3 ag confirm 99.7 | VP16 counter 95.7
CCC(=NCCc1ccccc1)c1c(O)n(C)c(=O)n(C)c1=O	CHT block -5.63 | CHT block conf 52.7% | HEK293 CHT ctr inactive
CC(=O)O[C@@]12CO[C@@H]1C[C@@H](O)[C@@]1(C)C(=O)[C@H](O)C3=C(C)[C@@H](OC(=O)[C@H](O)[C@@H](NC(=O)c4ccccc4)c4ccccc4)C[C@@](O)([C@@H](OC(=O)c4ccccc4)C12)C3(C)C (some centres not stated)	CHT block -5.3 | CHT block conf 63.2% | HEK293 CHT ctr inactive
Cc1ccc(OCCSC2=NN2c2cc(C)nc(N)n2)cc1	CHT block -11.1 | CHT block conf 22.9% | HEK293 CHT ctr inactive
CCOC(=O)[C@]12Cc3cc(Cl)ccc3[C@H]1N(C)C(=O)c1ccccc12	none (no result: NR2E3 ag-1, CHT PAM, CHT block)
c1ccc(Cc2cnc(N3CCNCC3)nc2)cc1	none (no result: NR2E3 ag-1, NR2E3 ag-2, CHT PAM, CHT block)
CC12CC[C@H]3[C@@H](CCC4(O)C[C@H](O)CCC34/C=N/NC(=O)c3ccccc3Cl)C1(O)CCC2C1=CC(=O)OC1 (some centres not stated)	none
Cc1c(C(=O)O)cc(-c2ccccc2)n1Cc1ccccc1	CHT block -6.29 | CHT block conf 7.3% | HEK293 CHT ctr -34.9
COC(=O)C1=C(c2ccc(OC(F)(F)F)cc2)C[C@@H]2CC[C@H]1N2C(=O)N1CCc2cc(OC)c(OC)cc2C1	none (no result: NR2E3 ag-1, NR2E3 ag-2, CHT PAM, CHT block)
c1ccc2c(CN3CCCCCC3)c[nH]c2c1	CHT block -6.02 | CHT block conf 36.8% | HEK293 CHT ctr inactive
Cc1cc(Br)cn2c(CC(=O)N3CCCCC3)c(-c3ccc(F)cc3)nc12	none (no result: NR2E3 ag-1, CHT PAM, CHT block)
Cc1cccc(CCNCc2cc3cccc(C)c3[nH]c2=O)c1	CHT block -12.4 (no result: NR2E3 ag-1) | CHT block conf 8.5% | HEK293 CHT ctr inactive
CCc1c(C)nc(N)nc1N1N=C1SCCOc1ccccc1	CHT block -7.69 | CHT block conf 12.2% | HEK293 CHT ctr inactive
CC(=O)O[C@@H]1/C=C/[C@](C)(O)C[C@@H](C)C/C=C/[C@H]2[C@@H]3O[C@]3(C)[C@@H](C)[C@H]3[C@H](Cc4ccccc4)NC(=O)[C@@]312	CHT block -5.08 (no result: GalR3 antagonist, COUP-TFII inh) | CHT block conf 71.2% | HEK293 CHT ctr inactive
CC[N+](CC)(CC#CCO)CC#Cc1ccccc1	CHT block -8.64 | CHT block conf 35.4% | HEK293 CHT ctr inactive
O=C(NCCN1CCC2(CC1)C(=O)NCN2c1ccccc1)c1cccnc1Cl	none (no result: NR2E3 ag-1, NR2E3 ag-2, CHT PAM, CHT block)
Cc1cccc(N2CCc3c2nc2ccccc2c3N)c1	CHT block -9.31! | CHT block conf 56.2% | HEK293 CHT ctr inactive | CHT activ conf 33.0 | HEK293 MP dye -56.5
Cc1cccc(N2C(=O)NC(=O)/C(=C\c3ccc4c(c3)CCCN4Cc3ccccc3)C2=O)c1	none
CCOC(=O)[C@]12Cc3cc4ccccc4cc3[C@H]1N(Cc1ccccc1)C(=O)c1ccccc12	none (no result: NR2E3 ag-1, CHT PAM, CHT block)
CCC(C)N1C(=O)/C(=C/c2ccc3c(c2)CCN3CCCCl)C(=O)NC1=S (configuration not stated)	CHT block -5.9 | CHT block conf inactive | HEK293 CHT ctr inactive
CCC(c1nnnn1C1CCCC1)N1CCC2(CC1)C(=O)NCN2c1ccccc1 (configuration not stated)	none (no result: NR2E3 ag-1, CHT PAM, CHT block)
c1ccc(CCN2CCC3CCNC3C2)cc1 (configuration not stated)	none (no result: NR2E3 ag-1, NR2E3 ag-2, CHT PAM, CHT block)
CCNC(=O)C1OC(n2cnc3c(N)ncnc32)C(O)C1O (configuration not stated)	CHT block -6.74 | CHT block conf 32.9% | HEK293 CHT ctr inactive
Cc1[nH]n(-c2ccccc2)c(=O)c1C(c1ccc([N+](=O)[O-])cc1)c1c(C)[nH]n(-c2ccccc2)c1=O	CHT block -6.24 (no result: GalR3 antagonist, COUP-TFII inh) | CHT block conf 36.5% | HEK293 CHT ctr inactive
O=C(COc1ccccc1)N1CCN(Cc2c[nH]c3ccccc23)CC1	none
CCOc1ccc(-n2c(O)c(C=NCCN(CC)CC)c(=O)[nH]c2=O)cc1	CHT block -6.27 | CHT block conf inactive | HEK293 CHT ctr inactive
Cc1ccc(OC(=O)N(C)C[C@@H]2OCc3ccccc3-c3c(n(C)c4ccccc34)C(=O)N([C@H](C)CO)C[C@H]2C)cc1	none (no result: NR2E3 ag-1, NR2E3 ag-2, CHT PAM, CHT block)
COc1c(/C=C2/C(=O)NC(=O)N(C)C2=O)c(CCN(C)C(=O)c2ccccc2)cc2c1OCO2	CHT block -6.54 | CHT block conf 56.7% | HEK293 CHT ctr inactive
O=[N+]([O-])c1ccc(C(c2ccc([N+](=O)[O-])cc2)c2ccc([N+](=O)[O-])cc2)cc1	none (no result: NR2E3 ag-1, CHT PAM, CHT block)
O=C1NC(=O)C(=Cc2coc3ccccc3c2=O)C(=O)N1	CHT block -9.45 | CHT block conf 46.4% | HEK293 CHT ctr inactive
N#Cc1ccc(NC(=S)N2Cc3cc(Br)ccc3-n3nncc3C2)cc1	none (no result: NR2E3 ag-1, NR2E3 ag-2, CHT PAM, CHT block)
CSCCC(c1nnnn1C(C)(C)C)N1CCC2(CC1)C(=O)NCN2c1ccccc1 (configuration not stated)	none (no result: NR2E3 ag-1, CHT PAM, CHT block)
Cc1cc(N2CCNC[C@H]2C)ccc1N1CC[C@@H](O)C1	none (no result: NR2E3 ag-1, NR2E3 ag-2, CHT PAM, CHT block)
C[C@H]1CNCCN1c1ccc(N2CC[C@H](O)C2)c(C#N)c1	none (no result: NR2E3 ag-1, NR2E3 ag-2, CHT PAM, CHT block)
